Test [1] concerns Rattus norvegicus. The test is described as follows: Agonist activity at ER receptor assessed as increase in uterine weight of Sprague-Dawley rat at 10 mg/kg/day, po relative to control. In kind it is functional. In outline: (§1)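 Immature female rats were dosed orally once daily on days 28–30 of age, with a vehicle-only control group. At autopsy on day 31, 24 h after the last dose, a vaginal smear was taken and the uterus was excised, blotted and weighed fresh. Agonism was judged by uterine weight gain, vaginal opening and cornification versus vehicle. Values are means ± SEM, n≥6 per group.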

Test [2] has as its system MCF7. Put plainly: Antiproliferative activity against MCF7 cells […] after 48 hrs. In kind it is functional. Conditions: Homo sapiens; for IC50: MCF7, 48 h. An outline of the steps: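 MCF-7 cells were trypsinized (0.05% trypsin–EDTA), plated at 10⁴ cells/well in MEM at pH 7.4, and left to attach for 24 h at 37 °C under CO₂. Compounds in ethanol/DMSO were added and incubated 48 h. Cells were fixed with cold 10% TCA for 1 h at 4 °C, stained with 0.4% SRB in 1% acetic acid for 30 min, and the stain was extracted with Tris base at pH 10.5. OD was read at 560 nm.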

Test [3] deals with T1, Estrogen receptor (Rattus norvegicus) (UniProt P06211).
T1 sequence (whole entry): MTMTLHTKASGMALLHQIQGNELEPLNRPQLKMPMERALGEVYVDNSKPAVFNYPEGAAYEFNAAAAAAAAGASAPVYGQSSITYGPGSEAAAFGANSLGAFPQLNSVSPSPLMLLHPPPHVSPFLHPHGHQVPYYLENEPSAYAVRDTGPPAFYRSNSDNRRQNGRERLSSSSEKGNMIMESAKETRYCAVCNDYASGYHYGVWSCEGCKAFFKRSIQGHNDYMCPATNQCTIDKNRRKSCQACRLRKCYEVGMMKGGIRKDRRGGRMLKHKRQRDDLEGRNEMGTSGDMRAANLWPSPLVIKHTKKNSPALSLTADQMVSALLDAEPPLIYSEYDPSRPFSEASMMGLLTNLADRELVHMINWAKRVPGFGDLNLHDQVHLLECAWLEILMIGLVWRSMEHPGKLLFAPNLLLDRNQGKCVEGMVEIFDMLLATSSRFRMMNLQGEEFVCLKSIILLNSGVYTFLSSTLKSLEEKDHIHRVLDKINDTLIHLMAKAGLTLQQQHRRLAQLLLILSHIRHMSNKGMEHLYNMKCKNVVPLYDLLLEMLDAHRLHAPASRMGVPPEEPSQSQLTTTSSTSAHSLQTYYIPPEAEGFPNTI
The test is described as follows: Displacement of [3H]estradiol from ER in rat uterus […] relative to estradiol. Background: Displacement assays read how much labelled ligand stays bound in the presence of the test substance.

For test [4], the system named is Rattus norvegicus. Put plainly: Antagonist activity at ER receptor assessed as inhibition of 17-alpha-ethynylestradiol-induced increase in uterine weight of Sprague-Dawley rat at 10 mg/kg/day, po. It counts as functional. The following applies: for inhibition in vivo at 10 mg/kg/day: Rattus norvegicus, Sprague-Dawley. In outline:
(§2)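 Oral dosing was given alongside 17α-ethynylestradiol (0.02 mg/kg) in rats, with vehicle and EE-alone groups. Fresh uterine weight was expressed as percent of the EE-alone group. Values are means ± SEM of at least six animals per group. Significance was tested against the corresponding EE-alone group (P<0.05, P<0.01).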

For test [5], the system named is Rattus norvegicus. Put plainly: Agonist activity at ER receptor assessed as increase in uterine weight of Sprague-Dawley rat at 10 mg/kg/day, po. It counts as functional. In outline: as §1
Test [6] has as its system Rattus norvegicus. The test is described as follows: Agonist activity at ER receptor assessed as increase in uterine weight in Sprague-Dawley rat at 0.02 mg/kg/day, po. It counts as functional. An outline of the steps: as §1
Test [7] has as its system Rattus norvegicus. The test is described as follows: Antagonist activity at ER receptor assessed as increase in uterine weight in Sprague-Dawley rat at 0.02 mg/kg/day, po. It counts as functional.
Test [8] concerns Rattus norvegicus. The test is described as follows: Agonist activity at ER receptor assessed as increase in uterine weight of Sprague-Dawley rat at 0.02 mg/kg/day, po relative to control. In kind it is functional. An outline of the steps:
as §1

Test [9] concerns Rattus norvegicus. Put plainly: Activity at ER receptor assessed as additive effect on 17-alpha-ethynylestradiol-induced increase in uterine weight of Sprague-Dawley rat at 10 mg/kg/day, po. It counts as functional. In outline: as §2
Test [10] concerns Rattus norvegicus. Put plainly: Antagonist activity at ER receptor assessed as inhibition of increase in uterine weight of Sprague-Dawley rat at 10 mg/kg/day, po relative to 17-alpha-ethynylestradiol. In kind it is functional. More on the design: scale not given: the % may be the effect or the level left. In outline:
as §2

In test [11] the test system is Rattus norvegicus. Put plainly: Agonist activity at ER receptor assessed as increase in uterine weight of Sprague-Dawley rat at 3 mg/kg/day, po relative to control. It counts as functional. An outline of the steps:
as §1

In test [12] the test system is Rattus norvegicus. The test is described as follows: Antagonist activity at ER receptor assessed as inhibition of 17-alpha-ethynylestradiol-induced increase in uterine weight of Sprague-Dawley rat at 3 mg/kg/day, po. It counts as functional. An outline of the steps: as §2
The test system of test [13] is Rattus norvegicus. The test is described as follows: Antagonist activity at ER receptor assessed as inhibition of increase in uterine weight of Sprague-Dawley rat at 3 mg/kg/day, po relative to 17-alpha-ethynylestradiol. More on the design: scale not given: the % may be the effect or the level left. It counts as functional. An outline of the steps: as §2
For test [14], the system named is MCF7. The test is described as follows: Antiproliferative activity against MCF7 cells at 3 mg/kg/day after 48 hrs. The following applies: Homo sapiens, MCF7, 48 h.
Test [15] concerns Rattus norvegicus. Put plainly: Agonist activity at ER receptor assessed as increase in uterine weight of Sprague-Dawley rat at 3 mg/kg/day, po. It counts as functional. In outline: as §1

By IC50 is commonly meant the concentration needed to halve the response being measured. What is called inhibition in vivo is the percentage by which the read-out fell short of the control.

The source made the active and inactive calls. The calls are words filed in the database; no cut-off is given here. A value given as a limit tells only on which side of the number the result lay.

In the case of `COc1ccc(C(=C2CC(c3ccc(OCCN4CCCCC4)cc3)Oc3cc(OC)ccc32)c2ccc(OC)cc2)cc1` (centres undefined), the Activity turned out to be 168% in [1], 81.7 mg in test [4] and 52.5 mg in test [5]. In [2], this compound registered a half-maximal inhibitory concentration (IC50) of 6.68 µM. Moreover, in test [3], the RBA was less than 0.001%. Further, the inhibition in vivo at 10 mg/kg/day in test [4] worked out at 26%.
With `C#C[C@]1(O)CC[C@H]2[C@@H]3CCc4cc(O)ccc4[C@H]3CC[C@@]21C` [ETHINYL ESTRADIOL], the values for the Activity in test [6], in test [7] and in test [8] were 66.35 mg, 66.35 mg and 464%, respectively.
With `COc1ccc(/C=C2\CC(c3ccc(OCCN4CCCC4)cc3)Oc3cc(OC)ccc32)cc1` (centres undefined), the Activity came to 147% in test [1], 92.3 mg in [4] and 39.57 mg in [5]. The compound also showed an IC50 in test [2] of 7.39 µM. In test [3], this compound showed an RBA of 0.095%. In test [4], the inhibition in vivo at 10 mg/kg/day stood at 15%.
`COc1ccc(C(=C2CC(c3ccc(O)cc3)Oc3cc(OC)ccc32)c2ccc(OC)cc2)cc1` (centres undefined): the Activity in [1] is listed as 86%; in [4] it was 70.33 mg; in test [5], 26 mg. The outcome in test [2] was inactive. Moreover, the RBA in test [3] was 0.097%. For the same compound, in [4], the inhibition in vivo at 10 mg/kg/day came to 17%.
`COc1ccc(/C=C2\CC(c3ccc(O)cc3)Oc3cc(OC)ccc32)cc1` (centres undefined): the Activity in test [1] amounted to 24%; in test [4] it was 88.33 mg; in test [9], 88.33 mg; in test [5] it was 17.33 mg. In [2], this compound displayed a concentration for half-maximal inhibition (IC50) of 8.77 µM. Further, in test [3], the RBA turned out to be 0.013%.
`COc1ccc2c(c1)OC(c1ccc(O)cc1)C/C2=C\c1ccc(OCc2ccccc2)cc1` (centres undefined): the Activity is reported as 153% in test [1], 29% in test [10], 46.33 mg in test [4] and 38.3 mg in test [5]. For the same compound, the outcome in test [2] was inactive. In [3], this compound registered an RBA of 0.02%. In test [4], the inhibition in vivo at 10 mg/kg/day came to 29%.
Take `COc1ccc(/C=C2\CC(c3ccc(OCCN4CCCCC4)cc3)Oc3cc(OC)ccc32)cc1` (centres undefined): the figures for the Activity in [1], in test [4] and in [5] were 54%, 104.4 mg and 24.63 mg, respectively. The same compound had a concentration for half-maximal inhibition (IC50) in test [2] of 4.39 µM. In [3], this compound yielded an RBA of 0.095%. Moreover, the inhibition in vivo at 10 mg/kg/day in test [4] was determined as 4%.
As for `CC/C(=C(\c1ccccc1)c1ccc(OCCN(C)C)cc1)c1ccccc1` [TAMOXIFEN], the Activity was 155% in test [11], 52.3 mg in test [12], 49% in [13] and 46.32 mg in test [15]. Also, the inhibition in vivo at 3 mg/kg/day in [12] (Rattus norvegicus, Sprague-Dawley) was found to be 49%. 5.09 µM corresponded to half-maximal inhibition in test [14] (IC50).
On to `COc1ccc(C(=C2CC(c3ccc(OCCN(C)C)cc3)Oc3cc(OC)ccc32)c2ccc(OC)cc2)cc1` (centres undefined), for which the outcome in test [2] was inactive. In test [3], this compound showed an RBA of less than 0.001%.
For the compound `COc1ccc(/C=C2\CC(c3ccc(OCCN(C)C)cc3)Oc3cc(OC)ccc32)cc1` (centres undefined), the values for the Activity in test [1], in test [4] and in [5] were 189%, 85.4 mg and 46.3 mg, respectively. The compound further came in with an IC50 in test [2] of 2 µM. In [3], this compound displayed an RBA of 0.006%. Also, the inhibition in vivo at 10 mg/kg/day in [4] stood at 21%.
